In ChEMBL document CHEMBL1221318, “Two distinct classes of novel pyrazolinecarboxamides as potent cannabinoid CB1 receptor agonists” (Bioorg Med Chem Lett, 2010):
Active and inactive are the calls of the source. The rule behind the calls is not given here.

Legend:
Cannabinoid receptor 2 [1] = molecular target: T1, Cannabinoid receptor 2 (Homo sapiens, UniProt P34972); experiment: Displacement of [3H]CP-55940 from human recombinant CB2 receptor expressed in CHO cells; assay type: cell-based
Cannabinoid receptor 1 [2] = molecular target: T2, Cannabinoid receptor 1 (Homo sapiens, UniProt P21554); experiment: Displacement of [3H]CP-55940 from human recombinant CB1 receptor expressed in CHO cells; assay type: cell-based
T2 sequence (P21554 whole entry): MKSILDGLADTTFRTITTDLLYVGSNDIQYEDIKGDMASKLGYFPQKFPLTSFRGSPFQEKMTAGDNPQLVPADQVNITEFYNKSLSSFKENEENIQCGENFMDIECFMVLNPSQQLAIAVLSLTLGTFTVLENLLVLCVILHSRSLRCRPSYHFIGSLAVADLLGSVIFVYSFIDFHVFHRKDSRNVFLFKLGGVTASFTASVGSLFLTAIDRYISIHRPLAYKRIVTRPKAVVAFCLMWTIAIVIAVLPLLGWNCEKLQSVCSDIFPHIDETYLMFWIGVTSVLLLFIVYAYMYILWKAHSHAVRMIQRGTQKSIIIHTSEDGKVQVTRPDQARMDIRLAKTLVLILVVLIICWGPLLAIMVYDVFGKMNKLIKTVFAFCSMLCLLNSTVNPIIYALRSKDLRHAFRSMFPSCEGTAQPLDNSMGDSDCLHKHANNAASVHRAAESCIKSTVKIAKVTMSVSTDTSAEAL

Cannabinoid receptor 1 [3] = molecular target: T2, Cannabinoid receptor 1; experiment: Agonist activity at human recombinant CB1 receptor expressed in CHO cells assessed as effect on CP-55940 induced PLA2 activation by [3H]arachidonic acid release assay; assay type: functional, cell-based; settings: for Kb: read-out: pA2 (converted)
Cannabinoid receptor 2 [4] = molecular target: T1, Cannabinoid receptor 2; experiment: Inverse agonist activity at human recombinant CB2 receptor expressed in CHOK1 cells assessed as effect on forskolin-stimulated adenylate cyclase activity by cAMP accumulation assay; assay type: functional, cell-based, CHO-K1
Procedure, shortened: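 CHO-K1 cells expressing human CB2, grown in serum-supplemented medium with glutamine, Hygromycin B and G418 at 37 °C, 5% CO2. Confluent cells loaded with [3H]adenine for 2 h, then 20 min in PBS with 1 mM IBMX and 3×10^-7 M forskolin ± compound (10^-10–10^-6 M). Stopped with TCA; [3H]cAMP/[3H]ATP separated on Dowex/alumina, scintillation counted, basal subtracted; […], two independent experiments in triplicate.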

Rattus norvegicus = experiment: Neuroprotective activity in Lewis rat assessed as reduction of experimental autoallergic encephalomyelitis-induced motor deficits at 20 mg/kg, po qd for 11 days; assay type: functional, organism-based; parameters: dose 20 mg/kg
Procedure, shortened: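 Male Lewis rats, 175–225 g, inoculated day 0 by subcutaneous hind-paw injection, under isoflurane, of a saline emulsion of complete Freund adjuvant, M. tuberculosis H37RA and guinea pig myelin basic protein. Oral dosing once daily from day one. Motor dysfunction scored daily on a 0–10 scale, with body weights; paralysis intensity analysed as AUC and average score.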

T1 sequence (P34972 whole entry): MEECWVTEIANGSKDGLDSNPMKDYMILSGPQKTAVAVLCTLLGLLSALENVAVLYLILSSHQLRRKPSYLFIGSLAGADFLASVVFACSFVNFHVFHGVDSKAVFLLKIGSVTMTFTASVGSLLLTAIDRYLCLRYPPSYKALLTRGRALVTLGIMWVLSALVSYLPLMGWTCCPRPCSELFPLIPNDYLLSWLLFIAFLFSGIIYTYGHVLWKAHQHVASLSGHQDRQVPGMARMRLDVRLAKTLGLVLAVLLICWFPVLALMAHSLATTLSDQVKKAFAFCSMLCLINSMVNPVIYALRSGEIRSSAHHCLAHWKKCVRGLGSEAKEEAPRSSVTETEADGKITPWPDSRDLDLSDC

For `CCCCCC1=NN(C(=O)NC(C)(C)c2ccccc2)CC1c1ccccc1` (stereo unspecified), the Ki (Cannabinoid receptor 2 [1]) was 17.6 nM, the Ki (Cannabinoid receptor 1 [2]) was 3.26 nM and the EC50 (Cannabinoid receptor 1 [3]) was 3.98 nM.
In the case of `CCCCCN1N=C(C(=O)NC(C)(C)c2ccc(F)cc2)CC1c1ccccc1` (stereo unspecified), the Ki (Cannabinoid receptor 2 [1]) is reported as 121 nM, the Ki (Cannabinoid receptor 1 [2]) is reported as 118 nM and the EC50 (Cannabinoid receptor 1 [3]) is reported as 3.98 nM. For the same compound, the Kb (Cannabinoid receptor 1 [3]) was 7.94 nM.
With `CCCCCC1=NN(C(=O)N[C@H]2CC3CC[C@]2(C)C3(C)C)CC1c1ccccc1` (single isomer, unassigned) the Ki (Cannabinoid receptor 2 [1]) was 36 nM, the Ki (Cannabinoid receptor 1 [2]) was 46.8 nM and the EC50 (Cannabinoid receptor 1 [3]) was 158 nM.
In the case of `CCCCCC1=NN(C(=O)NCC2CCCCC2)CC1c1ccccc1` (stereo unspecified), the Ki (Cannabinoid receptor 2 [1]) is reported as 53 nM and the Ki (Cannabinoid receptor 1 [2]) is reported as 15.3 nM.
In the case of `CCCCCC1=NN(C(=O)NC[C@@H]2CC[C@H]3C[C@@H]2C3(C)C)CC1c1ccccc1` (stereo partly specified), the Ki (Cannabinoid receptor 2 [1]) is reported as 13.3 nM, the Ki (Cannabinoid receptor 1 [2]) is reported as 15.6 nM and the EC50 (Cannabinoid receptor 1 [3]) is reported as 2000 nM.
With `CCCCC1=NN(C(=O)NC(C)(C)c2ccc(F)cc2)CC1c1cccc(F)c1` (stereo unspecified) the Ki (Cannabinoid receptor 2 [1]) was 74 nM, the Ki (Cannabinoid receptor 1 [2]) was 44.9 nM and the EC50 (Cannabinoid receptor 1 [3]) was 100 nM.
With `CCCCCC1=NN(C(=O)NCc2ccccc2)CC1c1ccccc1` (stereo unspecified) the Ki (Cannabinoid receptor 2 [1]) was 260 nM, the Ki (Cannabinoid receptor 1 [2]) was 51 nM and the EC50 (Cannabinoid receptor 1 [3]) was 398 nM.
Compound `CCCCCC1=NN(C(=O)Nc2ccccc2C(F)(F)F)CC1c1ccccc1` (stereo unspecified) has a Ki (Cannabinoid receptor 2 [1]) of 15 nM and a Ki (Cannabinoid receptor 1 [2]) of 70 nM.
Compound `CCCCC1=NN(C(=O)NC(C)(C)c2ccccc2)C(C)(C)C1c1ccccc1` (stereo unspecified) has a Ki (Cannabinoid receptor 2 [1]) of 11.9 nM and a Ki (Cannabinoid receptor 1 [2]) of 9 nM.
`CCCCCC1=NN(C(=O)NC23CC4CC(CC(C4)C2)C3)CC1c1ccccc1` (stereo unspecified) gave a Ki (Cannabinoid receptor 2 [1]) of 14.9 nM, a Ki (Cannabinoid receptor 1 [2]) of 68 nM and an EC50 (Cannabinoid receptor 1 [3]) of 398 nM.
`CCCCCC1=NN(C(=O)NC2C3CC4CC(C3)CC2C4)CC1c1ccccc1` (stereo unspecified) was tested, and the Ki (Cannabinoid receptor 2 [1]) was 6.3 nM, the Ki (Cannabinoid receptor 1 [2]) was 6.4 nM and the EC50 (Cannabinoid receptor 1 [3]) was 25.1 nM.
In the case of `CCCCCC1=NN(C(=O)N[C@H]2C[C@H]3CC[C@]2(C)C3(C)C)CC1c1ccccc1` (stereo in doubt; 9), the Ki (Cannabinoid receptor 2 [1]) is reported as 7.4 nM, the Ki (Cannabinoid receptor 1 [2]) is reported as 28.5 nM and the EC50 (Cannabinoid receptor 1 [3]) is reported as 0.631 nM. For the same compound, the Kb (Cannabinoid receptor 1 [3]) was 7.94 nM.
Compound `CCCCC1=NN(C(=O)NC(C)(C)c2ccccc2)CC1c1ccccc1` (stereo unspecified) has a Ki (Cannabinoid receptor 2 [1]) of 35.6 nM, a Ki (Cannabinoid receptor 1 [2]) of 14.2 nM and an EC50 (Cannabinoid receptor 1 [3]) of 3.98 nM.
For `CCCCC1=NN(C(=O)N[C@H]2C[C@H]3CC[C@]2(C)C3(C)C)C(C)(C)C1c1ccccc1` (stereo partly specified), the Ki (Cannabinoid receptor 2 [1]) was 3.4 nM and the Ki (Cannabinoid receptor 1 [2]) was 16.1 nM.
For `CCCCCC1=NN(C(=O)c2cccc3ccccc23)CC1c1ccccc1` (stereo unspecified), the Ki (Cannabinoid receptor 2 [1]) was 103 nM, the Ki (Cannabinoid receptor 1 [2]) was 164 nM and the EC50 (Cannabinoid receptor 1 [3]) was 31.6 nM.
For `CCCCCC1=NN(C(=O)NC2CCCCCCC2)CC1c1ccccc1` (stereo unspecified), the Ki (Cannabinoid receptor 2 [1]) was 26.6 nM and the Ki (Cannabinoid receptor 1 [2]) was 11.9 nM.
Compound `CCCCCN1N=C(C(=O)N[C@H]2C[C@H]3CC[C@]2(C)C3(C)C)CC1c1ccccc1F` (stereo partly specified) has a Ki (Cannabinoid receptor 2 [1]) of 9.1 nM, a Ki (Cannabinoid receptor 1 [2]) of 6.1 nM and an EC50 (Cannabinoid receptor 1 [3]) of 3.98 nM. It also gave a Kb (Cannabinoid receptor 1 [3]) of 7.94 nM.
For `CCCCCCC(C)(C)c1cc(O)c2c(c1)OC(C)(C)[C@@H]1CCC(=O)C[C@@H]21` [NABILONE], the Ki (Cannabinoid receptor 2 [1]) was 17.6 nM, the Ki (Cannabinoid receptor 1 [2]) was 5.1 nM and the EC50 (Cannabinoid receptor 1 [3]) was 3.98 nM.
`CCCCCN1N=C(C(=O)N[C@H]2C[C@H]3CC[C@]2(C)C3(C)C)CC1c1ccccc1` (stereo partly specified) showed a Ki (Cannabinoid receptor 2 [1]) of 20.1 nM, a Ki (Cannabinoid receptor 1 [2]) of 4.7 nM and an EC50 (Cannabinoid receptor 1 [3]) of 5.01 nM. It also gave a Kb (Cannabinoid receptor 1 [3]) of 7.94 nM.
Compound `CCCCCC1=NN(C(=O)NC2CCCCC2)CC1c1ccccc1` (stereo unspecified) has a Ki (Cannabinoid receptor 2 [1]) of 79 nM and a Ki (Cannabinoid receptor 1 [2]) of 52 nM.
In the case of `CCCCCC1=NN(C(=O)NCC23CC4CC(CC(C4)C2)C3)CC1c1ccccc1` (stereo unspecified), the Ki (Cannabinoid receptor 1 [2]) is reported as 16.1 nM.
In the case of `CCCCC1=NN(C(=O)NC(C)(C)c2ccccc2)CC1c1ccsc1` (stereo unspecified), the Ki (Cannabinoid receptor 2 [1]) is reported as 62 nM, the Ki (Cannabinoid receptor 1 [2]) is reported as 19.3 nM and the EC50 (Cannabinoid receptor 1 [3]) is reported as 39.8 nM.
In the case of `CCCCCC1=NN(C(=O)NC2C[C@H]3CCC2(C)C3(C)C)CC1c1ccccc1` (single isomer, unassigned), the EC50 (Cannabinoid receptor 2 [4]) is reported as 3.16 nM, the Activity (Rattus norvegicus) is reported as “Active” and the Ki (Cannabinoid receptor 2 [1]) is reported as 5.3 nM. It also gave a Ki (Cannabinoid receptor 1 [2]) of 8.3 nM, an EC50 (Cannabinoid receptor 1 [3]) of 3.98 nM and a pA2 (Cannabinoid receptor 1 [3]; cho) of 8.1.
`CCCCCC1=NN(C(=O)NC2CCCc3ccccc32)CC1c1ccccc1` (stereo unspecified) showed a Ki (Cannabinoid receptor 2 [1]) of 22.5 nM and a Ki (Cannabinoid receptor 1 [2]) of 33.1 nM.
`CCCCCC1=NN(C(=O)Nc2cccc3ccccc23)CC1c1ccccc1` (stereo unspecified) gave a Ki (Cannabinoid receptor 2 [1]) of 36.6 nM, a Ki (Cannabinoid receptor 1 [2]) of 7.4 nM and an EC50 (Cannabinoid receptor 1 [3]) of 1580 nM.
`CCCCCC1=NN(C(=O)NC2CCCCCC2)CC1c1ccccc1` (stereo unspecified) showed a Ki (Cannabinoid receptor 2 [1]) of 19.8 nM and a Ki (Cannabinoid receptor 1 [2]) of 15.3 nM.
With `CCCCC1=NN(C(=O)NC(C)(C)c2ccc(F)cc2)CC1c1ccccc1F` (stereo unspecified) the Ki (Cannabinoid receptor 2 [1]) was 89 nM, the Ki (Cannabinoid receptor 1 [2]) was 32 nM and the EC50 (Cannabinoid receptor 1 [3]) was 126 nM.
`CCCCCN1N=C(C(=O)NC2C3CC4CC(C3)CC2C4)CC1c1ccccc1` (stereo unspecified) gave a Ki (Cannabinoid receptor 2 [1]) of 7.1 nM, a Ki (Cannabinoid receptor 1 [2]) of 9.2 nM and a Kb (Cannabinoid receptor 1 [3]) of 7.94 nM.
